Laboratory results reported in ChEMBL document CHEMBL1140458, “Design and synthesis of novel antibacterial peptide-resin conjugates” (Bioorg Med Chem Lett, 2007).
Values after ≈ are worked out from the molar mass of the structure shown. Residues, ends and D or L forms follow the SMILES beside them.

Assays:
Staphylococcus aureus = test: Antibacterial activity against Staphylococcus aureus ATCC 6538 by microdilution method; format: functional
In short: (§1)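 Modified microdilution method. For the resin conjugates, the amount added to the medium volume was based on the total peptide quantity bound to the resin, as calculated by Fmoc titration.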

Micrococcus luteus = test: Antibacterial activity against Micrococcus luteus ATCC 9341 by microdilution method; format: functional; in short: as §1
Escherichia coli = test: Antibacterial activity against Escherichia coli ATCC 25922 by microdilution method; format: functional; in short: as §1
Pseudomonas aeruginosa = test: Antibacterial activity against Pseudomonas aeruginosa ATCC 9027 by microdilution method; format: functional; in short: as §1
[1] = Cytotoxicity against human erythrocytes assessed as hemolysis; format: cell-based; conditions: erythrocyte

SMILES: CC(C)[C@H](NC(=O)[C@H](CCCCN)NC(=O)[C@@H](NC(=O)[C@H](CCCCN)NC(=O)[C@H](Cc1ccccc1)NC(=O)[C@H](CCCCN)NC(=O)[C@@H](NC(=O)[C@H](CCCCN)NC(=O)[C@@H](N)Cc1ccccc1)C(C)C)C(C)C)C(=O)N[C@@H](CCCCN)C(N)=O (H-FKVKFKVKVK-NH2)
- MIC (Staphylococcus aureus): 1.56 µg/mL (≈ 1.25 µM)
- MIC (Micrococcus luteus): 3.12 µg/mL (≈ 2.5 µM)
- MIC (Escherichia coli): 3.12 µg/mL (≈ 2.5 µM)
- MIC (Pseudomonas aeruginosa): 6.25 µg/mL (≈ 5 µM)
- Activity [1]: Not Active

SMILES: CC(C)[C@H](NC(=O)[C@H](CCCCN)NC(=O)[C@H](CCCCN)NC(=O)[C@H](CCCCN)NC(=O)[C@H](CCCCN)NC(=O)[C@H](CCCCN)NC(=O)[C@@H](NC(=O)[C@@H](NC(=O)[C@@H](N)Cc1ccccc1)C(C)C)C(C)C)C(=O)N[C@@H](Cc1ccccc1)C(N)=O (H-FVVKKKKKVF-NH2)
- MIC (Staphylococcus aureus): > 400 µg/mL
- MIC (Micrococcus luteus): > 400 µg/mL
- MIC (Escherichia coli): > 400 µg/mL
- MIC (Pseudomonas aeruginosa): > 400 µg/mL

SMILES: CC[C@H](C)[C@H](NC(=O)CN)C(=O)NCC(=O)N[C@@H](CCCCN)C(=O)N[C@@H](Cc1ccccc1)C(=O)N[C@@H](CC(C)C)C(=O)N[C@@H](Cc1c[nH]cn1)C(=O)N[C@@H](CO)C(=O)N[C@@H](C)C(=O)N[C@@H](CCCCN)C(=O)N[C@@H](CCCCN)C(=O)N[C@@H](Cc1ccccc1)C(=O)NCC(=O)N[C@@H](CCCCN)C(=O)N[C@@H](C)C(=O)N[C@@H](Cc1ccccc1)C(=O)N[C@H](C(=O)NCC(=O)N[C@@H](CCC(=O)O)C(=O)N[C@H](C(=O)N[C@@H](CCSC)C(=O)N[C@@H](CC(N)=O)C(=O)N[C@@H](CO)C(=O)O)[C@@H](C)CC)C(C)C [MAGAININ 2] (H-GIGKFLHSAKKFGKAFVGEIMNS-OH)
- MIC (Staphylococcus aureus): 50 µg/mL (≈ 20.3 µM)
- MIC (Micrococcus luteus): 50 µg/mL (≈ 20.3 µM)
- MIC (Escherichia coli): 50 µg/mL (≈ 20.3 µM)
- MIC (Pseudomonas aeruginosa): 25 µg/mL (≈ 10.1 µM)
